Source: ChEMBL document CHEMBL1157029, “Synthesis, characterization and in vitro pharmacology of novel pregabalin derivatives” (Eur J Med Chem, 2010)

target: not listed separately; test: Displacement of [3H]gabapentin binding to voltage gated calcium channel alpha2delta from rat cerebral cortex by scintillation counting; format: tissue-based
Summary of the method: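 Membranes were incubated 60 min at 22 °C with 10 nM [3H]gabapentin ± test compound in 10 mM Hepes/Tris pH 7.4. Nonspecific binding was taken with excess unlabelled gabapentin. Filter-bound radioactivity was counted by scintillation. Compounds were diluted from DMSO stocks, 100-fold into the well. Duplicates. IC50 came from a competition curve of specific binding; gabapentin was the reference in each run.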

| Compound | IC50 [µM] | Ki [µM] |
| --- | --- | --- |
| CC(C)C[C@H](CN)CC(=O)NCCc1c[nH]c2ccc(O)cc12 | 13 | 11 |

species on record: Rattus norvegicus; test: Inhibition of [3H]gabapentin binding to voltage gated calcium channel alpha2delta from rat cerebral cortex at 10 uM by scintillation counting; format: tissue-based
Summary of the method: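 Single test concentration, in duplicate. Membranes were incubated 60 min at 22 °C with 10 nM [3H]gabapentin in 10 mM Hepes/Tris pH 7.4. Nonspecific binding was defined with excess unlabelled gabapentin, and filters were counted by scintillation. Compound came from DMSO stock with a final 100-fold dilution in the well. Result given as % inhibition of control specific binding.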

| Compound | inhibition [%] |
| --- | --- |
| CC(C)C[C@H](CN)CC(=O)N[C@H]1C(O)O[C@H](CO)[C@H](O)[C@@H]1O (some centres undefined) | 9 |
| CC(C)C[C@H](CN)CC(=O)O | 92 |
| CC(C)C[C@H](CN)CC(=O)N[C@H]1C(O)O[C@H](CO)[C@@H](O)[C@@H]1O (some centres undefined) | 18 |
| CC(C)C[C@H](CN)CC(=O)N[C@@H]1C(O)O[C@H](CO)[C@@H](O)[C@@H]1O (some centres undefined) | 14 |
| CC(C)C[C@H](CN)CC(=O)NCCc1c[nH]c2ccc(O)cc12 | 51 |
| CC(C)C[C@H](CN)CC(=O)NCCc1c[nH]c2ccccc12 | 18 |
| CC(C)C[C@H](CN)CC(=O)N[C@@H]1O[C@H](CO)[C@@H](O)[C@H](O)[C@H]1O | 17 |
